Substrate in data set [1]: Cc1cc(=O)oc2cc(NC(=O)[C@@H]3CCCN3C(=O)CNC(=O)OCc3ccccc3)ccc12
The data set is described as follows: Activity of POP in human LN229 cell extracts incubated for 30 mins by fluorimetric assay. The method in brief: (§1)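 Confluent cell monolayers lysed in PBS with 0.1% Triton X-100. Increasing Z-Gly-Pro-AMC concentrations added; fluorescence increase (ex/em 360/460 nm) recorded for 30 min at 37 °C. KM read graphically from a double-reciprocal Michaelis–Menten plot.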

Substrate in data set [2]: Cc1cc(=O)oc2cc(NC(=O)[C@@H]3CCCN3C(=O)CNC(=O)OCc3ccccc3)ccc12
The data set is described as follows: Activity of POP in human HCEC cell extracts incubated for 30 mins by fluorimetric assay. The essentials: as §1

Substrate in data set [3]: Cc1cc(=O)oc2cc(NC(=O)[C@@H]3CCCN3C(=O)CNC(=O)OCc3ccccc3)ccc12
The data set is described as follows: Activity of POP in human LNZ308 cell extracts incubated for 30 mins by fluorimetric assay. The essentials: as §1

Substrate in data set [4]: Cc1cc(=O)oc2cc(NC(=O)[C@@H]3CCCN3C(=O)CNC(=O)OCc3ccccc3)ccc12
Briefly: Activity of human recombinant POP incubated for 30 mins by fluorimetric assay. The method in brief:
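Recombinant human POP/PREP stock diluted in PBS containing 1 mg/mL BSA. Increasing Z-Gly-Pro-AMC concentrations added; fluorescence (ex/em 360/460 nm) followed for 30 min at 37 °C. KM determined graphically from a double-reciprocal Michaelis–Menten plot.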

Substrate in data set [5]: Cc1cc(=O)oc2cc(NC(=O)[C@@H]3CCCN3C(=O)CNC(=O)OCc3ccccc3)ccc12
The data set is described as follows: Activity of POP in human LN18 cell extracts incubated for 30 mins by fluorimetric assay. The essentials:
as §1

This note sets out measurements from ChEMBL document CHEMBL2157866, “Virtual screening and computational optimization for the discovery of covalent prolyl oligopeptidase inhibitors with activity in human cells” (J Med Chem, 2012).

B1: Prolyl endopeptidase (Homo sapiens), P48147 (protein)
chain: MLSLQYPDVYRDETAVQDYHGHKICDPYAWLEDPDSEQTKAFVEAQNKITVPFLEQCPIRGLYKERMTELYDYPKYSCHFKKGKRYFYFYNTGLQNQRVLYVQDSLEGEARVFLDPNILSDDGTVALRGYAFSEDGEYFAYGLSASGSDWVTIKFMKVDGAKELPDVLERVKFSCMAWTHDGKGMFYNSYPQQDGKSDGTETSTNLHQKLYYHVLGTDQSEDILCAEFPDEPKWMGGAELSDDGRYVLLSIREGCDPVNRLWYCDLQQESSGIAGILKWVKLIDNFEGEYDYVTNEGTVFTFKTNRQSPNYRVINIDFRDPEESKWKVLVPEHEKDVLEWIACVRSNFLVLCYLHDVKNILQLHDLTTGALLKTFPLDVGSIVGYSGQKKDTEIFYQFTSFLSPGIIYHCDLTKEELEPRVFREVTVKGIDASDYQTVQIFYPSKDGTKIPMFIVHKKGIKLDGSHPAFLYGYGGFNISITPNYSVSRLIFVRHMGGILAVANIRGGGEYGETWHKGGILANKQNCFDDFQCAAEYLIKEGYTSPKRLTINGGSNGGLLVAACANQRPDLFGCVIAQVGVMDMLKFHKYTIGHAWTTDYGCSDSKQHFEWLVKYSPLHNVKLPEADDIQYPSMLLLTADHDDRVVPLHSLKFIATLQYIVGRSRKQSNPLLIHVDTKAGHGAGKPTAKVIEEVSDMFAFIARCLNVDWIP
As to B1, the Km is 6.7 µM in data set [1]; 7 µM in data set [2]; 8.1 µM in data set [3]; 8.5 µM in data set [4]; 8.5 µM in data set [5].
